Experiments:
α4β1 integrin [1] = target: T1, α4β1 integrin (Homo sapiens, UniProt P05556+P13612); assay: in vitro binding studies of radioiodinated 8; conditions: 125I-labelled
α4β1 integrin [2] = target: T1, α4β1 integrin; assay: cell adhesion competitive inhibition assay; assay type: cell-based
Outline: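 Wells were coated with neutravidin, then loaded with biotinylated CS-1 to immobilize the ligand, and blocked with BSA. Molt-4 cells (human T-cell leukemia, α4β1-bearing) were incubated in the wells with test compound. Wells were washed, formalin-fixed and crystal violet-stained, and absorbance was read at 570 nm. Percent inhibition came from concentration-dependent curves.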

[3] = system: Raji cells (human B-cell lymphoma) xenograft tumors; assay: animal biodistribution study for 7 in Raji xenograft mice; assay type: in vivo, BALB/c nu/nu mice; conditions: i.v.
Outline: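 Eleven female BALB/c nu/nu mice, 5–6 weeks old, were xenografted s.c. in the abdomen with 5 × 10⁶ Raji cells. Tumors were measured after three weeks. The ¹²⁵I-labeled test compound (4–6 μCi; 5 μg, 6 nmol) in normal saline was given i.v. via the tail vein. Mice were killed at 4, 24 and 48 h. Tissues were weighed and γ-counted (%ID/g). Mice were grouped afterwards by slow or fast blood clearance.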

T1 sequence (P13612 34-1032): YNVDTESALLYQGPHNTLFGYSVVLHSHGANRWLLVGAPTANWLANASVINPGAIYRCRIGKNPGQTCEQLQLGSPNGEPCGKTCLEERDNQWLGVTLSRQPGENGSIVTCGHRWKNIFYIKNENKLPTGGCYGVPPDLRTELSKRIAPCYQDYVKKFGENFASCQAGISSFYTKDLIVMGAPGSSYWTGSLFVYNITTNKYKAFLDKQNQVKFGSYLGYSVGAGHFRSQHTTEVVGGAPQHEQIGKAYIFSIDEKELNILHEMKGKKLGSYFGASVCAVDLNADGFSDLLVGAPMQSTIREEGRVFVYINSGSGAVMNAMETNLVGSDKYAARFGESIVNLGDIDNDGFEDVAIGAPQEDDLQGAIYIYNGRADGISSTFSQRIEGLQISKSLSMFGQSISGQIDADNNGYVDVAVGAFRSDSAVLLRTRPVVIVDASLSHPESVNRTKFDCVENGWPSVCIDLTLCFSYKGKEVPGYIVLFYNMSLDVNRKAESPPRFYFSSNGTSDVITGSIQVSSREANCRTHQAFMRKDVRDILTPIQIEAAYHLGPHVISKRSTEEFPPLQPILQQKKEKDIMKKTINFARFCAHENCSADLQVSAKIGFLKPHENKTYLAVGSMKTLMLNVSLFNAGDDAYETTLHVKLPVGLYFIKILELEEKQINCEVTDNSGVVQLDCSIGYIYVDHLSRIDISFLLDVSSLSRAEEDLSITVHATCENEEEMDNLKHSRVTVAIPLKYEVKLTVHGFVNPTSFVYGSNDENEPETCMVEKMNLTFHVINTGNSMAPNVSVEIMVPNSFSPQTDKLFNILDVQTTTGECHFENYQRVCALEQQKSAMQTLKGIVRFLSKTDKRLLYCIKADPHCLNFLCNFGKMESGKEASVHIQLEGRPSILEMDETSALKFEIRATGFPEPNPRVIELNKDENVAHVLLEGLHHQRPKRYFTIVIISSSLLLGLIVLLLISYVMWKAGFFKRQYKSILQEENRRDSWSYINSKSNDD
T1 sequence (P05556 21-798): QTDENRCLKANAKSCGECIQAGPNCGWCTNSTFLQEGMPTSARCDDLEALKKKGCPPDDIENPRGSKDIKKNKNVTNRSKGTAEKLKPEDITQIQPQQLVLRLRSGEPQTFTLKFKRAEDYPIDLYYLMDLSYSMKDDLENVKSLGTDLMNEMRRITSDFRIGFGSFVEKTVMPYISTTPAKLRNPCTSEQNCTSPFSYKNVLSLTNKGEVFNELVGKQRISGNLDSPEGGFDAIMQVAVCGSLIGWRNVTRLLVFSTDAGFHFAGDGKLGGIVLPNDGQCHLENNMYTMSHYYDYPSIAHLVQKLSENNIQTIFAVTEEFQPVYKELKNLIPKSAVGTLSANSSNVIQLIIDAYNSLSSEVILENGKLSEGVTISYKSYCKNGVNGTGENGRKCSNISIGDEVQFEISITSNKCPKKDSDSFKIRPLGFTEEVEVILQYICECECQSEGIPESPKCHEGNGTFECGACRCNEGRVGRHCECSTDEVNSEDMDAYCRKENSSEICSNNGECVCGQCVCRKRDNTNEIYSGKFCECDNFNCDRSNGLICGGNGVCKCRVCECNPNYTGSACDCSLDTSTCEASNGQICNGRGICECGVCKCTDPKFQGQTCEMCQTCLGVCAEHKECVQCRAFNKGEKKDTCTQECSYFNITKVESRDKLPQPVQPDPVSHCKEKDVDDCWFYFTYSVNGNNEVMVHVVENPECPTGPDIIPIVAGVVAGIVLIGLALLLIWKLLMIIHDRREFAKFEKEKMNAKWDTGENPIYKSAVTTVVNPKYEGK

`NC(=O)[C@H](Cc1ccc(O)c([125I])c1)C(=O)NC(=O)C1(NC(=O)[C@H](CCC(=O)O)NC(=O)[C@H](CCCCNC(=O)/C=C/c2cccnc2)NC(=O)c2ccc(Nc3nc4cc(Br)ccc4[nH]3)cc2)CCCCC1` [compound 8, [^125I]-(S)-6-[1-{(S)-3-Amino-2-(4-hydroxy-3-iodobenzyl)-3-oxopropanoyl-carbamoyl}cyclohexylamino]-5-[(S)-2-{4-(5-bromo-1H-benzo[d]imidazol-2-ylamino)benzamido]-6-[(E)-3-(pyridin-3-yl)-acrylamido}hexanamido]-6-oxohexanoic Acid] showed an in vitro binding (α4β1 integrin [1]) of under 4%.

In the case of “(S)-6-(1-Carbamoylcyclohexylamino)-5-[(S)-2-{4-(5-iodo-1H-benzo[d]imidazol-2-ylamino)benz-amido]-6-[(E)-3-(pyridin-3-yl)acrylamido}hexanamido]-6-oxohexanoic Acid [compound 6]”, the “fold less potent than the fluoro (3), chloro (4), and bromo (5) analogues” value (α4β1 integrin [2]; compared with 3, 4, 5) is reported as “approximately 10 fold” and the “fold more potent than the unsubstituted (15a) and methyl analogues (15b)” value (α4β1 integrin [2]; compared with 15a, 15b) is reported as 100 fold.

With `NC(=O)C1(NC(=O)[C@H](CCCC(=O)O)NC(=O)[C@H](CCCCNC(=O)/C=C/c2cccnc2)NC(=O)c2ccc(Nc3nc4cc(Br)ccc4[nH]3)cc2)CCCCC1` [compound 5, (S)-5-[(S)-2-{4-(5-Bromo-1H-benzo[d]imidazol-2-ylamino}benzamido]-6-[(E)-3-(pyridin-3-yl)-acrylamido}hexanamido]-6-(1-carbamoylcyclohexylamino)-6-oxo-hexanoic Acid] the “fold less potent than previous leads” value (α4β1 integrin [2]; compared with previous leads) was 2 fold.

With `NC(=O)C1(NC(=O)[C@H](CCC(=O)O)NC(=O)[C@H](CCCCNC(=O)/C=C/c2cccnc2)NC(=O)c2ccc(Nc3nc4cc([125I])ccc4[nH]3)cc2)CCCCC1` [compound 7, [^125I]-(S)-6-(1-Carbamoylcyclohexylamino)-5-[(S)-2-{4-(5-iodo-1H-benzo[d]imidazol-2-ylamino)-benzamido]-6-[(E)-3-(pyridin-3-yl)acrylamido}hexanamido]-6-oxo-hexanoic Acid] the “reduced in vitro affinity for α4β1 integrin compared to the bromo analogue 5” value (α4β1 integrin [2]; compared with 5) was “nearly ten-fold”, the “major dose accumulated in liver, spleen and marrow” value ([3]; fast blood clearance mice (3 at 24 h, 2 at 48 h)) was 25 % ID/g and the tumor uptake ([3]; fast blood clearance mice) was “less than 1.5 % ID/g”. The “still circulating in the blood” value ([3]; slow blood clearance mice (2 at 24 h, 1 at 48 h)) was “approximately 15%”, the “liver, spleen and marrow uptakes” value ([3]; slow blood clearance mice, 48 h) was “less than 8 % ID/g” and the tumor uptake ([3]; slow blood clearance mice) was “greater than 6 % ID/g”.

Source: paper PMC3166240 (Cancer research, 2010)
